Laboratory results: ChEMBL document CHEMBL1156656, “HIV-1 ribonuclease H inhibitory phenolic glycosides from Eugenia hyemalis” (J Nat Prod, 2008)
pIC50: −log10 of the molar value. The source made the active and inactive calls. The rule behind the calls is not given here.

Experiments:
[1] = Inhibition of human RNase H by FRET assay
Method in brief: (§1)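 RNase H enzymes (HIV-1, HIV-2, human) assayed by high-throughput fluorescence resonance energy transfer (FRET) cleavage assay; extracts run in presence of 1% bovine serum albumin.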

[2] = Inhibition of HIV1 RNase H by FRET assay; set-up: species or system Human immunodeficiency virus 1; method in brief: as §1
[3] = Inhibition of HIV2 RNase H by FRET assay; set-up: species or system Human immunodeficiency virus 2; method in brief: as §1
[4] = test system: Escherichia coli; assay: Inhibition of Escherichia coli RNase H by FRET assay
[5] = test system: Human immunodeficiency virus; assay: Antiviral activity against HIV-RF in human CEM-SS cells assessed as cytopathogenicity at 20 ug/ml; assay type: functional, organism-based
Method in brief: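 Human CEM-SS T cells infected with HIV-1 strain RF; XTT-based cell viability read-out of protection from viral cytopathic effect; highest dose tested 20 μg/mL.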

Q: With `O=C(OC[C@H]1O[C@@H](Oc2ccc(O)cc2)[C@H](OC(=O)c2cc(O)c(O)c(O)c2)[C@@H](O)[C@@H]1O)c1cc(O)c(O)c(O)c1` as the compound, how does the pIC50 [1] read?
A: 6.26

Q: What about the pIC50 [2] of the same compound?
A: 5.30

Q: And the pIC50 [3]?
A: 6.55

Q: And the Activity [4]?
A: inactive

Q: With `O=C(OC[C@H]1O[C@@H](Oc2ccc(O)cc2)[C@H](OC(=O)c2cc(O)c(O)c(O)c2)[C@@H](O)[C@@H]1O)c1ccc(O)cc1` [HYEMALOSIDE B] as the compound, how does the pIC50 [1] read?
A: 5.61

Q: What about the pIC50 [2] of the same compound?
A: < 4.74

Q: What about the pIC50 [3] of the same compound?
A: 5.48

Q: What about the Activity [4] of the same compound?
A: inactive

Q: With `O=C(O[C@H]1[C@H](Oc2ccc(O)cc2)O[C@H](CO)[C@@H](O)[C@@H]1O)c1cc(O)c(O)c(O)c1` as the compound, how does the pIC50 [1] read?
A: < 4.63

Q: And the pIC50 [2]?
A: < 4.63

Q: What about the pIC50 [3] of the same compound?
A: < 4.63

Q: And the Activity [4]?
A: inactive

Q: With `O=C(OC[C@H]1O[C@@H](Oc2ccc(O)cc2)[C@H](OC(=O)c2cc(O)c(O)c(O)c2)[C@@H](OC(=O)c2cc(O)c(O)c(O)c2)[C@@H]1O)c1cc(O)c(O)c(O)c1` [HYEMALOSIDE A] as the compound, how does the pIC50 [1] read?
A: 6.74

Q: What about the pIC50 [2] of the same compound?
A: 5.84

Q: And the pIC50 [3]?
A: 6.24

Q: What about the Activity [4] of the same compound?
A: inactive

Q: With `O=C(O[C@@H]1[C@@H](OC(=O)c2cc(O)c(O)c(O)c2)[C@H](Oc2ccc(O)cc2)O[C@@H]2COC(=O)c3cc(O)c(O)c(O)c3-c3c(cc(O)c(O)c3O)C(=O)O[C@@H]12)c1cc(O)c(O)c(O)c1` [HYEMALOSIDE C] as the compound, how does the pIC50 [1] read?
A: 7.15

Q: What about the pIC50 [2] of the same compound?
A: 5.92

Q: What about the pIC50 [3] of the same compound?
A: 6.08

Q: What about the Activity [4] of the same compound?
A: inactive

Q: What does the source list for `C[C@@H]1O[C@@H](Oc2c(-c3ccc(O)c(O)c3)oc3cc(O)cc(O)c3c2=O)[C@H](O)[C@H](O)[C@H]1O` [QUERCITRIN]?
A: pIC50 [1]: 4.90; pIC50 [2]: < 4.65; pIC50 [3]: 4.67; Activity [4]: inactive

Q: Which results are given for `O=C(OC[C@H]1O[C@@H](Oc2ccc(O)cc2)[C@H](OC(=O)c2cc(O)c(O)c(O)c2)[C@@H](O)[C@@H]1OC(=O)c1cc(O)c(O)c(O)c1)c1cc(O)c(O)c(O)c1`?
A: pIC50 [1]: 7.40; pIC50 [2]: 6.17; pIC50 [3]: 7.00; Activity [4]: inactive

Q: With `O=C(OC[C@H]1O[C@@H](OC(=O)c2cc(O)c(O)c(O)c2)[C@H](OC(=O)c2cc(O)c(O)c(O)c2)[C@@H](O)[C@@H]1O)c1cc(O)c(O)c(O)c1` as the compound, how does the pIC50 [1] read?
A: 6.26

Q: And the pIC50 [2]?
A: 4.99

Q: What about the pIC50 [3] of the same compound?
A: 6.55

Q: And the Activity [4]?
A: inactive

Q: With `C[C@H]1O[C@H](Oc2c(-c3ccc(O)cc3)oc3cc(O)cc(O)c3c2=O)[C@@H](OC(=O)c2cc(O)c(O)c(O)c2)[C@@H](O)[C@H]1O` as the compound, how does the pIC50 [1] read?
A: 5.52

Q: And the pIC50 [2]?
A: < 4.77

Q: And the pIC50 [3]?
A: 5.47

Q: And the Activity [4]?
A: inactive

Q: What does the source list for `O=C(O[C@H]1[C@H](O)[C@@H](O)[C@H](Oc2ccc(O)cc2)O[C@@H]1CO)c1cc(O)c(O)c(O)c1`?
A: pIC50 [1]: < 4.63; pIC50 [2]: < 4.63; Activity [5]: inactive; pIC50 [3]: < 4.63; Activity [4]: inactive

Q: With `O=C(OC[C@H]1O[C@@H](Oc2c(-c3ccc(O)cc3)oc3cc(O)cc(O)c3c2=O)[C@H](O)[C@@H](O)[C@@H]1O)c1cc(O)c(O)c(O)c1` as the compound, how does the pIC50 [1] read?
A: 5.02

Q: And the pIC50 [2]?
A: < 4.78

Q: And the pIC50 [3]?
A: 5.28

Q: What about the Activity [4] of the same compound?
A: inactive

Q: Which results are given for `C[C@H]1O[C@H](Oc2c(-c3ccc(O)cc3)oc3cc(O)cc(O)c3c2=O)[C@@H](O)[C@@H](OC(=O)c2cc(O)c(O)c(O)c2)[C@H]1O`?
A: pIC50 [1]: 5.14; pIC50 [2]: < 4.77; pIC50 [3]: 5.04; Activity [4]: inactive
